# Measured values reported in ChEMBL document CHEMBL3758135 (J Nat Prod, 2015).
# How the values were obtained:
# Prostaglandin E synthase = target: T1, Prostaglandin E synthase (Homo sapiens, UniProt O14684); assay: Inhibition of mPGES-1 in human IL-1beta-stimulated A549 cell microsomes assessed as reduction of PGE2 formation from PGH2 preincubated for 15 mins by HPLC analysis; assay type: cell-based
# T1 sequence (O14684 whole entry): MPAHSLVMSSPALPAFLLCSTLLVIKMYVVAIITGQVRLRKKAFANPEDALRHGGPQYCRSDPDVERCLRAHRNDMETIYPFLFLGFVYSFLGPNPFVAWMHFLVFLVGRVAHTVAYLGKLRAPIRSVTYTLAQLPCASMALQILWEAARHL
# How it was run: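 A549 cells stimulated with 2 ng/mL IL-1β for 72 h at 37 °C, 5% CO2, then sonicated and homogenized. Microsomal pellet collected at 174000g, 1 h, 4 °C. Membranes diluted in 0.1 M K3PO4, pH 7.4, with 2.5 mM glutathione. Compound or vehicle added for 15 min at 4 °C. Reaction started with 20 μM PGH2, stopped after 1 min with FeCl2/citric acid containing 11β-PGE2 internal standard. PGE2 measured by SPE-HPLC.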
# Histone deacetylase = assay: Inhibition of HDAC in human HeLa cell nuclear extract using BML-KI104 Fluor de Lys as substrate by fluorescence-based assay
SMILES,IC50 (Prostaglandin E synthase),IC50 (Histone deacetylase)
COc1cc(/C=C/C(=O)C(CC=C(C)C)(CC=C(C)C)C(=O)/C=C/c2ccc(OCC=C(C)C)c(OC)c2)ccc1OCC=C(C)C,2 µM,
COc1cc(/C=C/C(=O)CC(=O)/C=C/c2ccc(OCC=C(C)C)c(OC)c2)ccc1OCC=C(C)C,2 µM,347 µM
COc1cc(/C=C/C(=O)CC(=O)/C=C/c2ccc(OC/C=C(\C)CC/C=C(\C)CCC=C(C)C)c(OC)c2)ccc1OC/C=C(\C)CC/C=C(\C)CCC=C(C)C,2 µM,122 µM
COc1cc(/C=C/C(=O)C(CC=C(C)C)C(=O)/C=C/c2ccc(OCC=C(C)C)c(OC)c2)ccc1OCC=C(C)C,2 µM,
COc1cc(/C=C/C(=O)C(C/C=C(\C)CCC=C(C)C)(C/C=C(\C)CCC=C(C)C)C(=O)/C=C/c2ccc(OC/C=C(\C)CCC=C(C)C)c(OC)c2)ccc1OC/C=C(\C)CCC=C(C)C,2 µM,786 µM
COc1cc(/C=C/C(=O)CC(=O)/C=C/c2ccc(OC/C=C(\C)CC/C=C(\C)CCC=C(C)C)c(OC)c2)ccc1O,2 µM,84.2 µM

# Further lines, results first:
IC50 (Prostaglandin E synthase),IC50 (Histone deacetylase),SMILES
2 µM,217 µM,COc1cc(/C=C/C(=O)C(C/C=C(\C)CCC=C(C)C)C(=O)/C=C/c2ccc(OC/C=C(\C)CCC=C(C)C)c(OC)c2)ccc1OC/C=C(\C)CCC=C(C)C
2 µM,188 µM,COc1cc(/C=C/C(=O)CC(=O)/C=C/c2ccc(OC/C=C(\C)CCC=C(C)C)c(OC)c2)ccc1OC/C=C(\C)CCC=C(C)C
0.22 µM,,COc1cc(/C=C/C(=O)CC(=O)/C=C/c2ccc(O)c(OC)c2)ccc1O [CURCUMIN]
1.02 µM,495 µM,COc1cc(/C=C/C(=O)CC(=O)/C=C/c2ccc(OC/C=C(\C)CCC=C(C)C)c(OC)c2)ccc1O
0.93 µM,5620 µM,COc1cc(/C=C/C(=O)CC(=O)/C=C/c2ccc(OCC=C(C)C)c(OC)c2)ccc1O
